The subject of experiment [1] is Staphylococcus aureus. Kind of experiment: Antimicrobial activity against Staphylococcus aureus NCTC 8325 incubated for 45 mins. It counts as functional. The following applies: NCTC 8325, 0.75 h.
The test system of a further experiment is Escherichia coli. The experiment can be described thus: Antimicrobial activity against Escherichia coli ATCC 25922 by broth microdilution method.
The subject of a further experiment is Candida albicans. Kind of experiment: Antimicrobial activity against Candida albicans ATCC 10231 by broth microdilution method.
Experiment [2] concerns Staphylococcus aureus. Kind of experiment: Antimicrobial activity against Staphylococcus aureus ATCC 29213 by broth microdilution method.
Another experiment concerns HOP-62. Kind of experiment: Antiproliferative activity against human HOP-62 cells assessed as growth inhibition at 10 uM incubated for 48 hrs by SRB method. It counts as functional. As to conditions: read-out: GI. The method in brief: (§1)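 NCI-60 one-dose screen at 10 μM. Cells were grown in RPMI 1640 with 5% FBS and 2 mM L-glutamine and plated at 5000–40 000 cells/well for 24 h. Drug exposure was 48 h at 37 °C, 5% CO2. Cells were fixed with TCA, stained with 0.4% SRB and read at 515 nm. Growth is expressed as percent of untreated control and time-zero plates.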

The subject of experiment [3] is U-251. Kind of experiment: Antiproliferative activity against human U-251 cells assessed as growth inhibition at 10 uM incubated for 48 hrs by SRB method. It counts as functional. The following applies: read-out: GI. The method in brief:
as §1

For the next experiment, the system named is SK-MEL-2. The experiment can be described thus: Antiproliferative activity against human SK-MEL-2 cells assessed as growth inhibition at 10 uM incubated for 48 hrs by SRB method. Format: functional. The following applies: read-out: GI. The method in brief:
as §1

In experiment [4] the test system is UACC-62. The experiment can be described thus: Antiproliferative activity against human UACC-62 cells assessed as growth inhibition at 10 uM incubated for 48 hrs by SRB method. It counts as functional. As to conditions: read-out: GI. The method in brief:
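NCI-60 one-dose screen at 10 μM. Cells grown in RPMI 1640 with 5% FBS and 2 mM L-glutamine, plated at 5000–40 000 cells/well and preincubated 24 h at 37 °C, 5% CO2. Drug exposure 48 h. Fixed with TCA and stained with 0.4% SRB, absorbance read at 515 nm. Percent growth calculated against untreated control and time-zero plates.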

Experiment [5] has as its system SF-295. The experiment can be described thus: Antiproliferative activity against human SF-295 cells assessed as growth inhibition at 10 uM incubated for 48 hrs by SRB method. It counts as functional. The following applies: read-out: GI. The method in brief: as §1
The subject of the next experiment is SNB-19. Kind of experiment: Antiproliferative activity against human SNB-19 cells assessed as growth inhibition at 10 uM incubated for 48 hrs by SRB method. It counts as functional. The following applies: read-out: GI. The method in brief: as §1
Another experiment has as its system RXF 393. Kind of experiment: Antiproliferative activity against human RXF 393 cells assessed as growth inhibition incubated for 48 hrs by SRB method. Format: functional. The method in brief: (§2)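 NCI-60 five-dose screen at 0.01, 0.1, 1, 10 and 100 μM, triplicate wells per dose. Cells were in RPMI 1640 with 5% FBS and 2 mM L-glutamine, pre-grown 24 h and then treated for 48 h at 37 °C. Read-out was TCA fixation and SRB absorbance at 515 nm.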

A further experiment has as its system SF-268. The experiment can be described thus: Antiproliferative activity against human SF-268 cells assessed as growth inhibition incubated for 48 hrs by SRB method. It counts as functional. The method in brief: as §2
The next experiment has as its system UACC-257. Kind of experiment: Antiproliferative activity against human UACC-257 cells assessed as growth inhibition incubated for 48 hrs by SRB method. It counts as functional. The method in brief:
as §2

In the next experiment the test system is OVCAR-8. The experiment can be described thus: Antiproliferative activity against human OVCAR-8 cells assessed as growth inhibition incubated for 48 hrs by SRB method. It counts as functional. The method in brief:
as §2

For the next experiment, the system named is SNB-75. The experiment can be described thus: Antiproliferative activity against human SNB-75 cells assessed as growth inhibition incubated for 48 hrs by SRB method. Format: functional. The method in brief: as §2
Experiment [6] concerns A549. Kind of experiment: Downregulation of Bcl-2 gene expression in human A549 cells by qRT-PCR analysis. It counts as functional, cell-based. The method in brief: (§3)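 A549/ATCC cells treated, total RNA DNase-treated and checked by 260/280 ratio (1.8–2.1). Reverse transcription with oligo-dT and MuLV RT: 25 °C 10 min, 42 °C 1 h, 99 °C 5 min. qPCR of 40 cycles (95 °C 15 s, 55 °C 30 s, 72 °C 30 s) followed by melt curve. Relative expression by the 2−ΔΔCT method, mean ± SEM.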

Experiment [7] in a line: Upregulation of p53 gene expression in human A549 cells assessed as fold increase by qRT-PCR analysis. Format: functional. The method in brief:
as §3

Experiment [8] can be described thus: Upregulation of Bax gene expression in human A549 cells assessed as fold increase by qRT-PCR analysis. It counts as functional. The method in brief:
as §3

For experiment [9], the system named is A549. The experiment can be described thus: Induction of cell cycle arrest in human A549 cells assessed as increase in cells at G0-G1 phase at GI50 concentration by flow cytometry analysis (reference value: 85.41%). Format: functional.
Experiment [10] relates to A549. Kind of experiment: Induction of cell cycle arrest in human A549 cells assessed as increase in cells at G0-G1 phase at GI50 concentration by flow cytometry analysis (reference value: 85.46%). Format: functional.
Experiment [11] has as its system A549. The experiment can be described thus: Induction of cell cycle arrest in human A549 cells assessed as increase in cells at G0-G1 phase at GI50 concentration by flow cytometry analysis (reference value: 85.84%). Format: functional.
For experiment [12], the system named is A549. The experiment can be described thus: Induction of cell cycle arrest in human A549 cells assessed as decrease in cells at G2/M phase at GI50 concentration by flow cytometry analysis (reference value: 13.15 to 13.37%). It counts as functional. On the set-up: scale not given: the % may be the effect or the level left.
Experiment [13] relates to A549. Kind of experiment: Induction of cell cycle arrest in human A549 cells assessed as decrease in cells at S phase at GI50 concentration by flow cytometry analysis (reference value: 0.31 to 0.51%). It counts as functional. On the set-up: scale not given: the % may be the effect or the level left.
In experiment [14] the test system is UACC-62. Kind of experiment: Antiproliferative activity against human UACC-62 cells assessed as growth inhibition incubated for 48 hrs by SRB method. Format: functional. The method in brief:
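NCI-60 five-dose screen at 0.01, 0.1, 1, 10 and 100 μM, triplicate wells per dose. Cells grown in RPMI 1640/5% FBS, preincubated 24 h, then exposed 48 h at 37 °C. TCA fixation, SRB stain, A515.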

The test system of another experiment is HOP-92. The experiment can be described thus: Antiproliferative activity against human HOP-92 cells assessed as growth inhibition incubated for 48 hrs by SRB method. It counts as functional. The method in brief: as §2
Experiment [15] relates to SF-295. The experiment can be described thus: Antiproliferative activity against human SF-295 cells assessed as growth inhibition incubated for 48 hrs by SRB method. It counts as functional. The method in brief: as §2
The test system of another experiment is NCI-H522. The experiment can be described thus: Antiproliferative activity against human NCI-H522 cells assessed as growth inhibition incubated for 48 hrs by SRB method. It counts as functional. The method in brief:
as §2

Experiment [16] relates to U-251. The experiment can be described thus: Antiproliferative activity against human U-251 cells assessed as growth inhibition incubated for 48 hrs by SRB method. It counts as functional. The method in brief: as §2
The test system of another experiment is Hs-578T. Kind of experiment: Antiproliferative activity against human Hs-578T cells assessed as growth inhibition incubated for 48 hrs by SRB method.
Another experiment relates to MDA-MB-231. The experiment can be described thus: Antiproliferative activity against human MDA-MB-231 cells assessed as growth inhibition incubated for 48 hrs by SRB method. The following applies: MDA-MB-231, 48 h.

In brackets after ≈: the same amount, converted by molar mass. Activity calls are given as the source filed them. No cut-off for these calls is given here.

Take `CNC(=O)c1cc(Oc2ccc(NC(=O)Nc3ccc(Cl)c(C(F)(F)F)c3)cc2)ccn1` [SORAFENIB]: the MIC in the experiment on Staphylococcus aureus [1] is 3 µg/mL (≈ 6.45 µM); against Escherichia coli it was 1 µg/mL (≈ 2.15 µM); in the experiment with Candida albicans, more than 128 µg/mL; against Staphylococcus aureus [2], 4 µg/mL (≈ 8.61 µM).

For the compound `O=C(NC(=S)Nc1ccc(-c2ccc(=O)[nH]n2)cc1)c1cccc(Cl)c1`, the inhibition of growth at 10 µM with HOP-62 worked out at 94.6%; in the experiment with U-251 [3], 96.1%; in the experiment with SK-MEL-2 it was 98%; with UACC-62 [4], 91%; in the experiment on SF-295 [5], 93%; in the experiment with SNB-19 it was 91.2%. Also, the GI50 came out at 6.6 µM in the experiment with RXF 393; 6.91 µM in the experiment with SF-268; 5.59 µM in the experiment with UACC-257; 6.24 µM in the experiment with OVCAR-8; 3.92 µM in the experiment with SNB-75; 4.07 µM in the experiment with UACC-62 [14]. The GI50 in the experiment on HOP-92 was found to be 3.18 µM; with SF-295 [15], 7.23 µM; with NCI-H522, 4.55 µM; in the experiment on U-251 [16] it was 6.94 µM; in the experiment on Hs-578T, 5.8 µM; in the experiment with MDA-MB-231 it was 6.83 µM. Further, the outcome with A549 [6] was Active. Further, the “fold change (FC)” value in [7] and in experiment [8] was 3 each time. For the same compound, the Activity was determined as 90.86% with A549 [9]; 89.51% in the experiment on A549 [10]; 89.87% in the experiment with A549 [11]; 8.95% with A549 [12]; 0.19% in the experiment with A549 [13]. Moreover, the MIC in the experiment on Escherichia coli is more than 1020 µg/mL; in the experiment with Candida albicans it was 512 µg/mL (≈ 1330 µM); against Staphylococcus aureus [2], 512 µg/mL (≈ 1330 µM).

Values taken from ChEMBL document CHEMBL6083209, “Pyridazinone-based derivatives as anticancer agents endowed with anti-microbial activity: molecular design, synthesis, and biological investigation” (RSC Med Chem, 2024).
